ChEMBL document CHEMBL1121504, “Aporphines. 31. Synthesis and antitumor activity of aporphine nitrogen mustards” (1980)

Columns and labels:
[1] = system: P388; assay: (§1) Antitumor activity against intraperitoneally implanted P388 lymphocytic leukemia (P388) system at dose 50 mg/kg; assay type: functional, Mus musculus; conditions: route intraperitoneal
Outline: (§2)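 P388 lymphocytic leukemia inoculated intraperitoneally and run under standard NCI screening protocols. Each compound was tested at several graded doses in mg/kg. Activity was read out as T/C for each dose, with confirmatory activity judged by the NCI criteria.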

[2] = system: P388; assay: Antitumor activity against intraperitoneally implanted P388 lymphocytic leukemia (P388) system at dose 100 mg/kg; assay type: functional, Mus musculus; conditions: route intraperitoneal; outline: as §2
[3] = system: P388; assay: (§3) Antitumor activity against intraperitoneally implanted P388 lymphocytic leukemia (P388) system at dose 12.5 mg/kg; assay type: functional, Mus musculus; conditions: route intraperitoneal; outline: as §2
[4] = system: P388; assay: (§4) Antitumor activity against intraperitoneally implanted P388 lymphocytic leukemia (P388) system at dose 25 mg/kg; assay type: functional, Mus musculus; conditions: route intraperitoneal; outline: as §2
[5] = system: P388; assay: Antitumor activity against intraperitoneally implanted P388 lymphocytic leukemia (P388) system at dose 300 mg/kg; assay type: functional, Mus musculus; conditions: route intraperitoneal; outline: as §2
[6] = system: P388; assay: Antitumor activity against intraperitoneally implanted P388 lymphocytic leukemia (P388) system at dose 37.5 mg/kg; assay type: functional, Mus musculus; conditions: route intraperitoneal; outline: as §2
[7] = system: P388; assay: Antitumor activity against intraperitoneally implanted P388 lymphocytic leukemia (P388) system at dose 75 mg/kg; assay type: functional, Mus musculus; conditions: route intraperitoneal; outline: as §2
[8] = system: P388; assay: Antitumor activity against intraperitoneally implanted P388 lymphocytic leukemia (P388) system at dose 9.38 mg/kg; assay type: functional, Mus musculus; conditions: route intraperitoneal; outline: as §2
[9] = system: P388; assay: Antitumor activity against intraperitoneally implanted P388 lymphocytic leukemia (P388) system at dose 105 mg/kg; assay type: functional, Mus musculus; conditions: route intraperitoneal; outline: as §2
[10] = system: P388; assay: Antitumor activity against intraperitoneally implanted P388 lymphocytic leukemia (P388) system at dose 18.75 mg/kg; assay type: functional, Mus musculus; conditions: route intraperitoneal; outline: as §2
[11] = Antitumor activity against intraperitoneally implanted colon 26 (C26) […] system at dose 16 mg/kg; assay type: functional, Mus musculus; conditions: route intraperitoneal
Outline: (§5)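 Murine-screen tumor implanted intraperitoneally and treated at the listed mg/kg doses under standard NCI protocols. Activity is read out as T/C, the treated-to-control ratio.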

[12] = Antitumor activity against intraperitoneally implanted colon 26 (C26) […] system at dose 32 mg/kg; assay type: functional, Mus musculus; conditions: route intraperitoneal; outline: as §5
[13] = Antitumor activity against intraperitoneally implanted colon 26 (C26) […] system at dose 4 mg/kg; assay type: functional, Mus musculus; conditions: route intraperitoneal; outline: as §5
[14] = Antitumor activity against intraperitoneally implanted colon 26 (C26) […] system at dose 8 mg/kg; assay type: functional, Mus musculus; conditions: route intraperitoneal; outline: as §5
[15] = system: B16; assay: Antitumor activity against intraperitoneally implanted B16 melanoma tumor system at dose 16 mg/kg; assay type: functional, Mus musculus; conditions: route intraperitoneal; outline: as §5
[16] = system: B16; assay: Antitumor activity against intraperitoneally implanted B16 melanoma tumor system at dose 2 mg/kg; assay type: functional, Mus musculus; conditions: route intraperitoneal; outline: as §5
[17] = system: B16; assay: Antitumor activity against intraperitoneally implanted B16 melanoma tumor system at dose 32 mg/kg; assay type: functional, Mus musculus; conditions: route intraperitoneal; outline: as §5
[18] = system: B16; assay: Antitumor activity against intraperitoneally implanted B16 melanoma tumor system at dose 4 mg/kg; assay type: functional, Mus musculus; conditions: route intraperitoneal; outline: as §5
[19] = system: B16; assay: Antitumor activity against intraperitoneally implanted B16 melanoma tumor system at dose 8 mg/kg; assay type: functional, Mus musculus; conditions: route intraperitoneal; outline: as §5
[20] = system: P388; assay: Antitumor activity against intraperitoneally implanted P388 lymphocytic leukemia (P388) system at dose 4 mg/kg; assay type: functional, Mus musculus; conditions: route intraperitoneal; outline: as §5
[21] = system: P388; assay: Antitumor activity against intraperitoneally implanted P388 lymphocytic leukemia (P388) system at dose 8 mg/kg; assay type: functional, Mus musculus; conditions: route intraperitoneal; outline: as §5
[22] = system: P388; assay: Antitumor activity against intraperitoneally implanted P388 lymphocytic leukemia (P388) system at dose 16 mg/kg; assay type: functional, Mus musculus; conditions: route intraperitoneal; outline: as §5
[23] = system: P388; assay: Antitumor activity against intracerebrally implanted lymphocytic leukemia (P388) system at dose 16 mg/kg; assay type: functional, Mus musculus
[24] = system: P388; assay: Antitumor activity against intracerebrally implanted lymphocytic leukemia (P388) system at dose 8 mg/kg; assay type: functional, Mus musculus
[25] = Antitumor activity against intracerebrally implanted ependymoblastoma (EM) tumor system at dose 0.5 mg/kg; assay type: functional
Outline: (§6)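 Tumor implanted […] and treated at the listed mg/kg doses under standard NCI protocols. Activity is read out as T/C, the treated-to-control ratio.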

[26] = Antitumor activity against intracerebrally implanted ependymoblastoma (EM) tumor system at dose 1 mg/kg; assay type: functional; outline: as §6
[27] = Antitumor activity against intracerebrally implanted ependymoblastoma (EM) tumor system at dose 2 mg/kg; assay type: functional; outline: as §6
[28] = Antitumor activity against intracerebrally implanted ependymoblastoma (EM) tumor system at dose 0.25 mg/kg; assay type: functional; outline: as §6
[29] = Antitumor activity against intracerebrally implanted ependymoblastoma (EM) tumor system at dose 4 mg/kg; assay type: functional; outline: as §6
[30] = system: B16; assay: Antitumor activity against B16 melanoma tumor system at dose 1.56 mg/kg; assay type: functional, Mus musculus
Outline: (§7)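 B16 melanocarcinoma assay run at the listed mg/kg doses under standard NCI protocols. Activity is read out as T/C, the treated-to-control ratio.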

[31] = system: B16; assay: Antitumor activity against B16 melanoma tumor system at dose 12.5 mg/kg; assay type: functional, Mus musculus; outline: as §7
[32] = system: B16; assay: Antitumor activity against B16 melanoma tumor system at dose 25 mg/kg; assay type: functional, Mus musculus; outline: as §7
[33] = system: B16; assay: Antitumor activity against B16 melanoma tumor system at dose 3.13 mg/kg; assay type: functional, Mus musculus; outline: as §7
[34] = system: B16; assay: Antitumor activity against B16 melanoma tumor system at dose 50 mg/kg; assay type: functional, Mus musculus; outline: as §7
[35] = system: B16; assay: Antitumor activity against B16 melanoma tumor system at dose 6.25 mg/kg; assay type: functional, Mus musculus; outline: as §7
[36] = system: P388; assay: as §3; assay type: functional, Mus musculus; conditions: route intraperitoneal; outline: as §5; remark: listed apart in the source
[37] = system: P388; assay: as §4; assay type: functional, Mus musculus; conditions: route intraperitoneal; outline: as §5; remark: listed apart in the source
[38] = system: P388; assay: Antitumor activity against intraperitoneally implanted P388 lymphocytic leukemia (P388) system at dose 3.13 mg/kg; assay type: functional, Mus musculus; conditions: route intraperitoneal; outline: as §5
[39] = system: P388; assay: as §1; assay type: functional, Mus musculus; conditions: route intraperitoneal; outline: as §5; remark: listed apart in the source
[40] = system: P388; assay: Antitumor activity against intraperitoneally implanted P388 lymphocytic leukemia (P388) system at dose 6.25 mg/kg; assay type: functional, Mus musculus; conditions: route intraperitoneal; outline: as §5

Work on COc1ccc2c(c1O)-c1cccc3c1C(C2)N(CCOCCCl)CC3 (stereo not given) yielded a T/C [1] of 101, a T/C [2] of 104 and a T/C [3] of 99. The T/C [4] was 107.
With COc1ccc2c(c1O)-c1cccc3c1C(C2)N(CCOC(=O)NCCCl)CC3 (stereo not given) the T/C [5] was 105, the T/C [6] was 97 and the T/C [7] was 99. For the same compound, the T/C [8] was 101, the T/C [9] was 99 and the T/C [10] was 99.
In the case of COc1ccc2c(c1O)-c1cccc3c1C(C2)N(CCCl)CC3 (stereo not given), the T/C [11] is reported as 108, the T/C [12] is reported as 124 and the T/C [13] is reported as 107. It also gave a T/C [14] of 119, a T/C [15] of 106 and a T/C [16] of 100. The T/C [17] was 103, the T/C [18] was 106 and the T/C [19] was 102. It also gave a T/C [20] of 151, a T/C [21] of 114 and a T/C [22] of 128. The T/C [23] was 107, the T/C [24] was 96 and the T/C [25] was 100. It also gave a T/C [26] of 96, a T/C [27] of 99 and a T/C [28] of 105. The T/C [29] was 104.
With COc1ccc2c(c1OC(C)=O)-c1cc(OC(C)=O)cc3c1C(C2)N(C(=O)CN(CCCl)CCCl)CC3 (stereo not given) the T/C [30] was 120, the T/C [31] was 150 and the T/C [32] was 150. The T/C [33] was 120, the T/C [34] was 170 and the T/C [35] was 159. For the same compound, the T/C [36] was 170, the T/C [37] was 185 and the T/C [38] was 138. For the same compound, the T/C [39] was 95 and the T/C [40] was 150.
